# Assay results of several laboratories.
# Protocols differ between the studies behind these lines.
# Target: Dual specificity protein kinase CLK4 (CLK4, Homo sapiens, UniProt Q9HAZ1)
SMILES,test,setting,measurement,result
O=C(CSc1nc2nccnc2c(=O)n1CCc1ccccc1)Nc1nccs1,"enzyme activity, inhibitor",10 µM,inhibition,5%
Oc1ccc(-c2nc(-c3ccncc3)c(-c3ccc(F)cc3)[nH]2)cc1,cell-free assay,0.5 µM,remaining signal,106%
CN(CCCC(F)(F)F)c1nccc(-c2cnn3ncccc23)n1,binding,1 µM,remaining binding,25%
Cc1ccc(NC(=O)c2ccc(CN3CCN(C)CC3)cc2)cc1Nc1nc(-c2cccnc2)cs1,cell-free assay,0.5 µM,remaining signal,93.3%
O=C(Nc1cnn(-c2csc(C(=O)NC3COC3)c2)c1)Nc1c(F)cccc1Cl,"enzyme activity, inhibitor",5 µM,remaining activity,93.2%
Nc1ncnc2occ(-c3ccc(NC(=O)Nc4cc(C(F)(F)F)ccc4F)cc3)c12,"cell-free assay, inhibitor",20 µM,remaining signal,5.8%
O=C(Nc1cccnn1)N1CCC(=Cc2cccc(Oc3ccc(C(F)(F)F)cn3)c2)CC1,"cell-free assay, competition with immobilised ligand",1 µM,remaining binding,70%
Cn1cncc1C1=CN(c2ncnc3[nH]cnc23)CCS1,"enzyme activity, inhibitor, radiometric",50 nM,inhibition,27.1%
CC(C)(C)c1nc(-c2cccc(NS(=O)(=O)c3c(F)cccc3F)c2F)c(-c2ccnc(N)n2)s1,"enzyme activity, inhibitor, radiometric",1 µM,remaining activity,74%
Cc1ccc(NC(=O)c2ccc(C)c(C(F)(F)F)c2)cc1C#Cc1nn(C2CCC(O)CC2)c2ncnc(N)c12 (centres unmarked),cell-free assay,10 µM,remaining signal,58%
CCCCN(CCCC)C(=O)CN1C[C@@H](c2cc(OC)c3c(c2)OCO3)[C@H](C(=O)O)[C@H]1CC(C)(C)CCC,"cell-free assay, competition with immobilised ligand",1 µM,remaining binding,72.4%
N#CCCc1ccc2c(c1)-c1[nH]c3ccc([N+](=O)[O-])cc3c1CC(=O)N2,cell-free assay,0.5 µM,remaining signal,77.1%
FC(F)(F)c1ccc2c(c1)nc(-c1cccnc1)n2C1CC1,"cell-free assay, competition with immobilised ligand",1 µM,remaining binding,100%
COc1cc(-c2cc(-c3ccc(N4CCNCC4)cc3)cnc2C)cc(OC)c1OC,"enzyme activity, inhibitor",1 µM,inhibition,7%
CCOCCn1cc(C(=O)Nc2ccc(-n3nc(-c4cccnc4)cc3C(F)(F)F)cn2)ccc1=O,"cell-free assay, competition with immobilised ligand",1 µM,remaining binding,100%
Cn1cnc(Br)c1C1=CN(c2ncnc3[nH]cnc23)CCS1,"enzyme activity, inhibitor, radiometric",50 nM,inhibition,24%
O=C(NC[C@@H]1[C@H]2CN(C(=O)OCc3cc(C(F)(F)F)cc(C(F)(F)F)c3)C[C@@H]12)c1ccc2[nH]nnc2c1,"cell-free assay, competition with immobilised ligand",1 µM,remaining binding,98%
COc1cc(Cl)c(C(=O)N[C@@H](CN[C@H]2CC[C@@H](N)CC2)Cc2ccc(C#N)cc2)cc1-c1ccc(CN[C@H](C)c2ccc(C)cc2)o1,"enzyme activity, inhibitor",1 µM,remaining activity,103%
O=C1Nc2ccc(Cl)cc2C1=Cc1cc(Cl)c(O)c(Cl)c1,cell-free assay,0.5 µM,remaining signal,60.7%
NS(=O)(=O)c1cc(NC(=O)Cc2ccccc2)ccc1Oc1cccc(Cl)c1,"cell-free assay, competition with immobilised ligand",1 µM,remaining binding,83%
